# Results taken from PubChem BioAssay.
# Unmarked numbers belong to inactive results. Results filed as inconclusive are left out. Calls of active or inactive are those of the source.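 The calls were made as follows, unless noted: active = growth inhibition above 25% in both replicates, a cutoff set 3 SD above the mean; inconclusive = above 25% in only one replicate; inactive = the rest.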
# Key:
# [1] = S. cerevisiae growth inhibition in permissive medium (OD615), pilot counter-assay for S. cerevisiae lifespan shortening project, permissive growth control (AID 705); details: OD615, 24 h, at 10 µM, active compounds read high
# Outline: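 assay system = Saccharomyces cerevisiae strain carrying genetically modified DeaD replicative-lifespan system | medium = SC raffinose/galactose permissive medium | dosing = 10 µM single dose, 0.25% DMSO | schedule = 24 h compound exposure at 30 °C after 4 h pre-growth | measured by = OD at 615 nm | read-out basis = growth inhibition from lowered OD615 after 24 h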
# [2] = S. cerevisiae growth inhibition in restrictive medium, OD615, pilot screen, restrictive growth control, yeast lifespan reduction project (AID 706;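 active = growth inhibition above a set limit, 3 SD over mean compound inhibition, in both replicates, cut at about 43% in these data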;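 also: modified DeaD lifespan yeast strain shifted to restrictive glucose medium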); details: OD615, 48 h, at 10 µM, active compounds read high
# Outline: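 Buffer or medium: CSMM-D glucose medium. Material: genetically modified Saccharomyces cerevisiae, DeaD replicative lifespan assay strain. Times: 48 h compound exposure at 30 °C. Measured by: optical density at 615 nm.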
# [3] = doxorubicin toxicity protection in MRP-1 cells – H69AR cells, CellTiter-Glo, duplicate, MRP-1 activator project, pilot screen (AID 807;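 active = viability increase at or above a cutoff of the median across tested compounds plus 3 SD, cut at about 8.5% in these data, passing the limit was not always enough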;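 also: compound pretreatment 18-22 h then 72 h combined with doxorubicin; 0% = doxorubicin alone and 100% = vehicle without doxorubicin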); details: H69AR viability with doxorubicin, CellTiter-Glo luminescence; at 10 µM; active compounds read high
# [4] = viability of HCT116 without oncogenic beta-catenin – human colon tumor cells, pilot screen (AID 823;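 active = cell viability at or below a set limit in both duplicate runs, the limit being the all-compound median minus 4 SD, cut at about 23% in these data, passing the limit was not always enough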;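 also: 0% = wells killed by 20 µM Hyamine and 100% = untreated DMSO cell wells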); details: HCT116 beta-catenin knockout viability, CellTiter-Glo, 60 h; at 10 µM; active compounds read low
# [5] = viability of PTEN-null HCT116 cells – cell-based, HCT116 clonal line, CellTiter-Glo, pilot screen (AID 824;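 active = viability at or below 27.92% in each of two runs, the all-compound median minus 4 SD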;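 also: 0% = 20 µM Hyamine control and 100% = vehicle cell control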); details: HCT116 PTEN-deleted viability, 60 h, at 10 µM, active compounds read low
# [6] = RAM pathway blockade in budding yeast – dse1pr::URA3 reporter, 5-FOA selection, pilot screen (AID 869;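 active = inhibition over a set limit, the all-compound mean plus 3 SD, in both replicate runs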;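 also: 0% = DMSO wells with no growth and 100% = 10 µM 1-NA-PP1 with full growth; RAM network block rescues cells from 5-FOA so hits raise OD615 growth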); details: S. cerevisiae dse1pr::URA3 5-FOA growth, OD615, 2 d; at 10 µM; active compounds read high; strain carries analog-sensitive mutant Cbk1 kinase
# [7] = RAM signaling pathway blockade in yeast – S. cerevisiae, Pdr1DBD-CYC8 efflux-inhibited sensitized strain, primary screen (AID 1298;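 active = RAM network inhibition above 8.4% in each of two replicates, 3 SD over the compound average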;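 also: 0% = DMSO untreated cells without growth and 100% = 10 µM 1-NA-PP1 full growth; higher means more yeast growth rescued from 5-FOA killing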); details: S. cerevisiae cbk1-as DSE1-URA3 strain, 5-FOA growth OD615, 2 d; at 50 µM; active compounds read high
SMILES,growth inhibition [1],growth inhibition [2],viability increase [3],viability [4],viability [5],inhibition [6],RAM network inhibition [7]
C=CCn1c(CCCNC(=O)CCC)nc2ccccc21,2%,0.97%,-0.01%,99.4%,103%,-0.095%,4.24%
COc1ccc2[nH]c(C)c(CCN3C(=O)C4CC=CCC4C3=O)c2c1 (centres undefined),-14.4%,-15.3%,0.77%,105%,89.2%,0.55%,2.77%
NC(=O)c1oc2ccccc2c1NC(=O)CCc1ccccc1,1.12%,2.84%,-2.96%,96.8%,97.2%,0.36%,3.76%
Cc1ccc(N(CC(=O)NC2CCC(C)CC2)S(=O)(=O)c2cccnc2)cc1 (centres undefined),4.48%,8.91%,0.07%,98.3%,98.1%,1.15%,-1.86%
C/C(=C1\SC(N2CCOCC2)=NC1=O)c1ccccc1,-19.6%,-10.6%,-2.49%,97%,102%,0.76%,1.09%
COc1ccc2cc3c(N)nn(C(=O)Cc4ccccc4OC)c3nc2c1,10.1%,17.7%,-8.54%,2.78% (active),5.52% (active),0.65%,2.84%
O=C(Nc1ccc(F)cc1F)N1CCN(c2ncccn2)CC1,-14.8%,-26.3%,-0.19%,106%,100%,1.76%,3.24%
CCc1ccc(C2CC(c3ccc(F)cc3)Nc3nc(N)nn32)cc1 (centres undefined),-4.34%,9.52%,-0.06%,103%,95.4%,-0.41%,7.69%
COc1cccc2c(=O)n(CC(=O)N3CCN(c4ccccc4)CC3)ccc12,-7.37%,-7.01%,-0.94%,99.7%,98.1%,1.39%,4.22%
CC(C)(CC(=O)O)Cc1nc(-c2ccc(Cl)cc2)no1,2.38%,10.4%,1.26%,100%,93.2%,0.855%,-3.9%
CC1CN(c2ncnc3c2cnn3-c2ccc(Cl)cc2)CC(C)O1 (centres undefined),-3.73%,-8.06%,3.8%,100%,88.4%,1.4%,3.95%
CCOc1cc(/C=N/n2cnnc2)ccc1OCC(=O)Nc1ccccc1OC,0.995%,0.62%,-1.37%,101%,95.7%,1.91%,2.52%
Cc1ccc(CN2C(=O)/C(=C3\SC(N4CCOCC4)=NC3=O)c3cc(Br)ccc32)cc1,-10.5%,-12.1%,-1.85%,76.7%,79.7%,0.615%,9.54%
COc1cccc(-c2cc(C(F)(F)F)nc(N3CCOCC3)n2)c1,-4.32%,-9.04%,0.16%,73.5%,77.8%,1.38%,6.83%
CCC(=O)Nc1nnc(-c2ccco2)o1,-3.92%,-4.75%,-0.45%,93.8%,102%,0.105%,4.9%
Cc1cc(-c2ccco2)n(CC(=O)NCCCc2ccccc2)n1,-13.3%,-2.17%,-1.48%,100%,97%,0.905%,-0.37%
O=C1N(O)C2(C=CCCC2)/C(=N\O)C12CCCCC2 (centres undefined),-11.1%,-1.67%,-2.64%,90.1%,100%,-0.15%,1.27%
Cc1c(C(=O)NCC(C)C)sc2nc(-c3ccc(F)cc3)cn12,-13.9%,-12%,1.99%,111%,103%,2.99%,10.7%
COc1cccc(-c2nc(CS(=O)(=O)CC(=O)NCc3ccccc3)c(C)o2)c1,6.62%,8.33%,-0.84%,94.8%,88.1%,1.4%,3.28%
CCOC(=O)N1CCN(Cc2nc3c(c(=O)n(C)c(=O)n3C)n2CCC(C)C)CC1,-5%,-10.9%,-4.73%,97.3%,99.9%,0.37%,8.2%
COC(=O)C1=C(N)OC2=C(C(=O)CC(C)(C)C2)C1c1cccnc1 (centres undefined),-3.42%,-15.1%,-1.92%,95.4%,90.4%,0.305%,2.43%
C=C(C)CSC1=C(C#N)C(c2ccccc2)CC(=O)N1 (centres undefined),-13.1%,-8.52%,-2.09%,86.6%,84.1%,0.55%,4.86%
